Results on 6 molecules are retold here after ChEMBL document CHEMBL1944618, “Synthesis and antifungal activity of a new series of 2-(1H-imidazol-1-yl)-1-phenylethanol derivatives” (Eur J Med Chem, 2012).

Converted amounts (≈) assume the structure as drawn.

What is called MIC is the least concentration at which growth counts as inhibited. One may read the MIC50 as the lowest concentration that inhibits either 50% of growth or 50% of the strains tested, depending on the study. Higher therefore signals lower susceptibility. What is called MIC90 is the lowest concentration that inhibits either 90% of growth or 90% of the strains tested, depending on the study. High values mean lower susceptibility, low ones higher susceptibility.

Test [1] deals with Candida albicans. The test can be described thus: Antifungal activity against Candida albicans ATCC 24433 after 48 hrs by M27-A3 CLSI method. The format is functional. The procedure, abridged: (§1)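 Broth microdilution in RPMI 1640, two-fold serial dilutions, final test range 0.125–64 µg mL-1 (fluconazole reference 0.0078–128 µg mL-1). Inoculum 1.0×10^3–1.5×10^3 cells mL-1 from yeasts grown 24 h at 35 °C on Sabouraud dextrose agar. Incubation 35 °C, read at 48 h. MIC = lowest concentration giving >50% turbidity decrease versus growth control. Run three times in triplicate. C. parapsilosis ATCC22019 served as QC.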

The test system of test [2] is Candida parapsilosis. The experiment in a line: Antifungal activity against Candida parapsilosis DSM 11224 after 48 hrs by M27-A3 CLSI method. In kind it is functional. The procedure, abridged:
as §1

Test [3] deals with Pichia kudriavzevii. The experiment in a line: Antifungal activity against Candida krusei PMC 0613 after 48 hrs by M27-A3 CLSI method. The format is functional. An outline of the steps:
as §1

The test system of test [4] is Pichia kudriavzevii. The test can be described thus: Ratio MIC for fluconazole to compound for Candida krusei PMC 0613 after 48 hrs by M27-A3 CLSI method. In kind it is functional.
Test [5] has as its system Pichia kudriavzevii. The test can be described thus: Ratio MIC for fluconazole to compound for Candida krusei after 48 hrs by M27-A3 CLSI method. The format is functional.
Test [6] has as its system Candida tropicalis. The experiment in a line: Antifungal activity against Candida tropicalis DSM11953 after 48 hrs by M27-A3 CLSI method.
For test [7], the system named is Pichia kudriavzevii. The experiment in a line: Ratio MIC for fluconazole to compound for Candida krusei PMC0613 after 48 hrs by M27-A3 CLSI method.
For test [8], the system named is Candida albicans. The test can be described thus: Antifungal activity against Candida albicans after 48 hrs by M27-A3 CLSI method. In kind it is functional. An outline of the steps:
as §1

Test [9] concerns Candida albicans. The test can be described thus: Antifungal activity against Candida albicans ATCC 3153 after 48 hrs by M27-A3 CLSI method. To be noted: ATCC 3153, 48 h. The format is functional. An outline of the steps: as §1
Test [10] concerns Candida albicans. The test can be described thus: Antifungal activity against Candida albicans ATCC 10231 after 48 hrs by M27-A3 CLSI method. The format is functional. To be noted: ATCC 10231, 48 h. An outline of the steps: as §1
Test [11] concerns Candida albicans. The experiment in a line: Antifungal activity against Candida albicans ATCC 76615 after 48 hrs by M27-A3 CLSI method. The format is functional. To be noted: ATCC 76615, 48 h. An outline of the steps:
as §1

In test [12] the test system is Candida. The test can be described thus: Antifungal activity against Candida sp. after 48 hrs by M27-A3 CLSI method. In kind it is functional. The procedure, abridged: as §1
Test [13] has as its system Candida parapsilosis. The test can be described thus: Antifungal activity against Candida parapsilosis ATCC 22019 after 48 hrs by M27-A3 CLSI method. In kind it is functional. Particulars: Lodderomyces parapsilosis, ATCC 22019, 48 h. An outline of the steps: as §1
The test system of test [14] is Candida tropicalis. The experiment in a line: Antifungal activity against Candida tropicalis PMC 0910 after 48 hrs by M27-A3 CLSI method. The format is functional. To be noted: PMC 0910, 48 h. The procedure, abridged:
as §1

Test [15] deals with Candida tropicalis. The test can be described thus: Antifungal activity against Candida tropicalis DSM 11953 after 48 hrs by M27-A3 CLSI method. The format is functional. Particulars: DSM 11953, 48 h. An outline of the steps:
as §1

The test system of test [16] is Pichia kudriavzevii. The experiment in a line: Antifungal activity against Candida krusei DSM 6128 after 48 hrs by M27-A3 CLSI method. To be noted: DSM 6128, 48 h. The format is functional. The procedure, abridged: as §1
The test system of test [17] is Nakaseomyces glabratus. The test can be described thus: Antifungal activity against Candida glabrata PMC 0805 after 48 hrs by M27-A3 CLSI method. The format is functional. Particulars: PMC 0805, 48 h. The procedure, abridged: as §1
Setting [18] is: Candida albicans, ATCC 24433, 48 h, read-out: MIC.
[19] abbreviates: Lodderomyces parapsilosis, DSM 11224, 48 h, read-out: MIC.
Setting [20] is: Pichia kudriavzevii, PMC 0613, 48 h, read-out: MIC.

In the case of `O=C(OC(Cn1ccnc1)c1ccccc1)c1ccc(-c2ccccc2)cc1` (single isomer, unassigned; (-)), the MIC stood at 0.15 µg/mL (≈ 0.407 µM) in test [1], 0.125 µg/mL (≈ 0.339 µM) in [2], 0.37 µg/mL (≈ 1 µM) in test [3] and 0.15 µg/mL (≈ 0.407 µM) in test [6]. Moreover, the Ratio in [4], in test [5] and in test [7] was 30 in each case.

As for `O=C(OC(Cn1ccnc1)c1ccc(F)cc1)c1ccc(-c2ccccc2)cc1` (single isomer, unassigned; (-)), the MIC in [1] is 0.125 µg/mL (≈ 0.323 µM); in test [2], 0.08 µg/mL (≈ 0.207 µM); in test [3], 0.125 µg/mL (≈ 0.323 µM); in test [6] it was 0.27 µg/mL (≈ 0.699 µM). The Ratio in test [4], in test [5] and in test [7] was 90 throughout.

With `O=C(OC(Cn1ccnc1)c1ccccc1)c1ccc(-c2ccccc2)cc1` (single isomer, unassigned; (+)), the MIC worked out at 33.7 µg/mL (≈ 91.5 µM) in [1], 26.67 µg/mL (≈ 72.4 µM) in test [2], 21.33 µg/mL (≈ 57.9 µM) in test [3] and 26.67 µg/mL (≈ 72.4 µM) in test [6].

Consider `OC(Cn1ccnc1)c1ccc(Cl)cc1` (racemic), for which the MIC was 112 µg/mL (≈ 503 µM) in test [8]; greater than 64 µg/mL in test [1] (setting [18]); greater than 32 µg/mL in test [9]; greater than 64 µg/mL in test [10]; greater than 64 µg/mL in test [11]; 108 µg/mL (≈ 485 µM) in [12]. For the same molecule, the MIC in [13] was greater than 64 µg/mL; in test [2] (setting [19]), 64 µg/mL (≈ 287 µM); in test [14] it was greater than 64 µg/mL; in test [15], greater than 64 µg/mL; in test [16], greater than 64 µg/mL; in test [17] it was greater than 64 µg/mL. For the same molecule, the MIC in [3] (setting [20]) was determined as 16 µg/mL (≈ 71.9 µM). Also, the MIC50 in test [8] and in [12] was 128 µg/mL (≈ 575 µM) in each case. The MIC90 in [8] and in test [12] was 128 µg/mL (≈ 575 µM) throughout.

Turning to `O=C(COc1ccccc1)OC(Cn1ccnc1)c1ccc(F)cc1` (racemic), the MIC in [8] was 76.6 µg/mL (≈ 225 µM); in [1] (setting [18]) it was 16 µg/mL (≈ 47 µM); in test [9], no less than 64 µg/mL; in [10], 8 µg/mL (≈ 23.5 µM); in [11], greater than 64 µg/mL; in [12], 61.1 µg/mL (≈ 180 µM). The MIC is greater than 64 µg/mL in test [13]; 4 µg/mL (≈ 11.8 µM) in [2] (setting [19]); 1 µg/mL (≈ 2.94 µM) in test [14]; greater than 64 µg/mL in [15]; greater than 64 µg/mL in [16]; 16 µg/mL (≈ 47 µM) in test [17]. The MIC in test [3] (setting [20]) worked out at 16 µg/mL (≈ 47 µM). The MIC50 in test [8] was 64 µg/mL (≈ 188 µM); in test [12], 4 µg/mL (≈ 11.8 µM). Besides, the MIC90 in [8] and in [12] was 128 µg/mL (≈ 376 µM) in each case.

Consider `CC(C)c1ccc(NC(=O)OC(Cn2ccnc2)c2ccccc2)cc1` (racemic), for which the MIC is 77.7 µg/mL (≈ 222 µM) in test [8]; 32 µg/mL (≈ 91.6 µM) in test [1] (setting [18]); no less than 64 µg/mL in test [9]; 64 µg/mL (≈ 183 µM) in test [10]; no less than 64 µg/mL in test [11]; 107 µg/mL (≈ 305 µM) in test [12]. For the same molecule, the MIC in test [13] is 64 µg/mL (≈ 183 µM); in [2] (setting [19]) it was greater than 64 µg/mL; in test [14], 64 µg/mL (≈ 183 µM); in [15], greater than 64 µg/mL; in [16] it was greater than 64 µg/mL; in test [17], greater than 64 µg/mL. Also, the MIC in test [3] (setting [20]) worked out at 64 µg/mL (≈ 183 µM). Further, the MIC50 is 64 µg/mL (≈ 183 µM) in [8] and 128 µg/mL (≈ 366 µM) in test [12]. Moreover, the MIC90 in [8] and in [12] was 128 µg/mL (≈ 366 µM) each time.
